Reference: PMC9359405 (International Journal of Nanomedicine, 2022)

Tests used:
Assay type in all cases: in vivo, Wistar rats
P-gp = assay: Immunohistochemistry of efflux proteins in brain tissue; conditions: intranasal 1.25 mg/kg, 14 days, score 0-12
[1] = Pharmacokinetics in blood and vital organs; conditions: for CL/F: gavage; for AUC(0-t) / Cmax / MRT last / Tmax / half-life: male, Wistar, rat, po
Method in brief: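 Male Wistar rats (200±20 g) received the test compound as an aqueous solution by gavage. Five rats were sampled at each of 11 times from 5 min to 24 h, and blood and organs were collected and weighed. Tissue homogenates (1% perchloric acid) and plasma (6% perchloric acid) were deproteinized, extracted into ethyl acetate at pH 11.8, and analysed by HPLC at 308 nm. Mean±SD, n=5.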

BCRP = assay: Immunohistochemistry of efflux proteins in brain tissue; conditions: intranasal 1.25 mg/kg, 14 days, score 0-12
MRP1 = assay: as above; conditions: intranasal 1.25 mg/kg, 14 days, score 0-12
[2] = nasal NEs vs gavage HupA aqueous solution

C/C=C1\[C@H]2C=C(C)C[C@]1(N)c1ccc(=O)[nH]c1C2 [HupA Solution, huperzine A]
P-gp protein expression (immunoreactive score) (P-gp): higher in the HupA aqueous solution group than in the blank control group | CL/F ([1]; Brain): 42.63 ± 7.93 mL·h | CL/F ([1]; Heart): 7.26 ± 0.05 mL·h | CL/F ([1]; Kidney): 0.91 ± 0.02 mL·h | CL/F ([1]; Liver): 2.88 ± 0.15 mL·h | CL/F ([1]; Lung): 4.03 ± 0.09 mL·h | CL/F ([1]; Plasma): 9.88 ± 0.89 mL·h | CL/F ([1]; Spleen): 2.45 ± 0.03 mL·h | AUC(0-t) ([1]; brain): 28.6 ± 5.72 ng·h/mL | Cmax ([1]; brain): 15 ± 4.25 ng/mL | MRT last ([1]; brain): 1.49 ± 0.12 h | Tmax ([1]; brain): 0.5 h | half-life ([1]; brain): 1.27 ± 0.16 h | AUC(0-t) ([1]; heart): 163 ± 5.85 ng·h/mL | Cmax ([1]; heart): 163 ± 7.33 ng/mL | MRT last ([1]; heart): 1.6 ± 0.05 h | Tmax ([1]; heart): 0.5 h | half-life ([1]; heart): 2.21 ± 0.68 h | AUC(0-t) ([1]; kidney): 1350 ± 33.3 ng·h/mL | Cmax ([1]; kidney): 567 ± 40.6 ng/mL | MRT last ([1]; kidney): 2.78 ± 0.05 h | Tmax ([1]; kidney): 1 h | half-life ([1]; kidney): 2.1 ± 0.1 h | AUC(0-t) ([1]; liver): 424 ± 22.9 ng·h/mL | Cmax ([1]; liver): 256 ± 8.27 ng/mL | MRT last ([1]; liver): 1.95 ± 0.04 h | Tmax ([1]; liver): 0.5 h | AUC(0-t) ([1]; lung): 288 ± 13 ng·h/mL | Cmax ([1]; lung): 173 ± 14.1 ng/mL | MRT last ([1]; lung): 2.28 ± 0.06 h | Tmax ([1]; lung): 1 h | half-life ([1]; lung): 2.49 ± 0.13 h | AUC(0-t) ([1]; plasma): 119 ± 10.1 ng·h/mL | Cmax ([1]; plasma): 109 ± 8.99 ng/mL | MRT last ([1]; plasma): 1.31 ± 0.12 h | Tmax ([1]; plasma): 0.5 h | half-life ([1]; plasma): 1.77 ± 0.83 h | AUC(0-t) ([1]; spleen): 485 ± 5.11 ng·h/mL | Cmax ([1]; spleen): 195 ± 4.58 ng/mL | MRT last ([1]; spleen): 2.03 ± 0.06 h | Tmax ([1]; spleen): 1 h | Concentration (C) of the drug in brain tissue at the same time point (order) [1, 2]: CLf-HupA-NE>CHupA-NE>CHupA aqueous solution | Duration of action in the brain (T) (order) [1, 2]: TLf-HupA-NE>THupA-NE>THupA aqueous solution | BCRP protein expression (immunoreactive score) (BCRP): higher in the HupA aqueous solution group than in the blank control group | MRP1 protein expression (immunoreactive score) (MRP1): higher in the HupA aqueous solution group than in the blank control group
